Columns and labels:
[1] = target: T1, Mitogen-activated protein kinase kinase kinase 14 (Homo sapiens, UniProt Q99558); test: Inhibition of recombinant N-terminal GST-fused human NIK (319 to 947 residues) expressed in baculovirus expression system incubated for 120 mins in presence of ATP by ADP-glo based luminescence assay
In short: (§1)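 ADP-Glo luminescence assay with recombinant human MAP3K14. Buffer: Tris pH 7.5, 2 mM DTT, 2 mM MgCl₂, 100 µM Na₃VO₄, 0.02 mg/mL BSA, 5% DMSO; ATP 10 µM. Reaction 120 min at room temperature; ADP-Glo reagent 40 min, then detection reagent 40 min. Mean ± SD from two independent experiments.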
Target sequence in this assay (Q99558 whole entry, the tested form may be a part): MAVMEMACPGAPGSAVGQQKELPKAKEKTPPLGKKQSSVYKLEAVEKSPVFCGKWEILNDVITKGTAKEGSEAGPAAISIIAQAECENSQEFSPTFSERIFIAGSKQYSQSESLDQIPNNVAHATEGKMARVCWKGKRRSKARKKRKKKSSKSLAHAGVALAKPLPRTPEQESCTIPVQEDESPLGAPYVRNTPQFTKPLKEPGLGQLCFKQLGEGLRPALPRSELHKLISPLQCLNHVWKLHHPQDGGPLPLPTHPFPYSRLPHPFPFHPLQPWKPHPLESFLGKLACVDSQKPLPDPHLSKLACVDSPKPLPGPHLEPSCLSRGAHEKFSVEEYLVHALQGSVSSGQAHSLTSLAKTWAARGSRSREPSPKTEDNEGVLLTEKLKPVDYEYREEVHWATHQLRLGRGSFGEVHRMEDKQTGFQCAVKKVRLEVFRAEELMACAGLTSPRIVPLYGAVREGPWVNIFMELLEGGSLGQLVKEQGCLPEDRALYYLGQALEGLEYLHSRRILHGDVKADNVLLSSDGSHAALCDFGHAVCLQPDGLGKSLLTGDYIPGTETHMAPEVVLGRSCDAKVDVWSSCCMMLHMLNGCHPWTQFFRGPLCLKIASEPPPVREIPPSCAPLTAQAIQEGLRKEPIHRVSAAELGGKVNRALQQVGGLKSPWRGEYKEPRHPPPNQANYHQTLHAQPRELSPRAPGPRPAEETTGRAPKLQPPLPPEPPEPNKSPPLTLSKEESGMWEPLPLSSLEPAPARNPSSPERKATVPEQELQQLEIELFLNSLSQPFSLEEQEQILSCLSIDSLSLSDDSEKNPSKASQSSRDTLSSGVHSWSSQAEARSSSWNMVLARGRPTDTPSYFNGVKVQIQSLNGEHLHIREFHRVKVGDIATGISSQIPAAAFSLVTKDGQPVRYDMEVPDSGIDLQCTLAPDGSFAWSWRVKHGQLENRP

[2] = test system: T-cell; test: Antiinflammatory activity in mouse T cells assessed as inhibition of conA-induced induced T cell proliferation at 2 uM incubated for 48 hrs by CCK8 assay relative to control; type: functional
[3] = test system: T-cell; test: Antiinflammatory activity in mouse T cells assessed as inhibition of conA-induced induced T cell proliferation at 0.4 uM incubated for 48 hrs by CCK8 assay relative to control; type: functional
[4] = test system: J774; test: Antiinflammatory activity in mouse J774 cells assessed as inhibition of LPS-induced NO production at 1 uM preincubated for 2 hrs followed by LPS stimulation and measured after 22 hrs by Griess reagent based assay relative to control; type: functional
In short: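 J774 macrophages seeded at 2*10^4 cells/mL, 24 h at 37 °C 5% CO₂; compound in DMSO at 1 µM, 3 replicate wells, 2 h pre-incubation, then LPS at 1 ug/mL final for 22 h. Supernatant nitrite read with Griess reagent at 540 nm against a sodium nitrite standard curve. Inhibition % = (model − compound)/(model − control) NO ×100; mean ± SD, three independent experiments.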

[5] = test system: T-cell; test: Growth inhibition of mouse T cells at 10 uM after 48 hrs by CCK8 assay; type: cell-based
In short: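 Unstimulated mouse splenic T cells exposed to compound at 10 µM. Growth read by CCK-8 absorbance; […]. Mean ± SD, three independent experiments.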

[6] = Intrinsic clearance in dog liver microsomes assessed as per mg of protein incubated for 10 mins followed by potassium phosphate buffer addition and measured after 5 to 60 mins by LC-MS/MS analysis; type: ADME, Canis lupus familiaris, Microsome; details: read-out: CLH
In short: (§2)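 Rat, dog, monkey or human liver microsomes pre-incubated with compound at 37 °C for 10 min; reaction started after pre-warming and stopped at 5, 15, 30, 60 min with chilled quench containing tolbutamide and labetalol. No-cofactor control in 100 mM potassium phosphate for 60 min. LC-MS/MS analysis; first-order fit: k = −slope, T1/2 = 0.693/k, CLint = k/microsomal protein concentration.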

[7] = Elimination half life in human liver microsomes incubated for 10 mins followed by potassium phosphate buffer addition and measured after 5 to 60 mins by LC-MS/MS analysis; type: ADME, Microsome; details: read-out: beta t1/2; in short: as §2
[8] = target: T1, Mitogen-activated protein kinase kinase kinase 14; test: Inhibition of NIK (unknown origin); in short: as §1
Target sequence in this assay (Q99558 whole entry, the tested form may be a part): as above

[9] = target: T1, Mitogen-activated protein kinase kinase kinase 14; test: Inhibition of NIK in human BEAS2B cells assessed as reduction in LPS-induced IL-6 level preincubated for 8 hrs followed by LPS stimulation and measured after 24 hrs by ELISA; type: cell-based
In short: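 BEAS-2B cells were grown in DMEM with 10% FBS, seeded at 5000 cells/well, and cultured 24 h at 37 °C in 5% CO2. Compounds were given at 7 concentrations from 10 μM to 0.014 μM (3 replicate wells), with dexamethasone as positive control. After 8 h, LPS (20 μg/mL solution) was added for 24 h. Supernatant IL-6 was read by human IL-6 ELISA; two biological replicates.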
Target sequence in this assay (Q99558 whole entry, looked up, the tested form may be a part): as the sequence (Q99558 whole entry, the tested form may be a part) above

[10] = Elimination half life in rat liver microsomes incubated for 10 mins followed by potassium phosphate buffer addition and measured after 5 to 60 mins by LC-MS/MS analysis; type: ADME, Microsome; details: read-out: beta t1/2; in short: as §2
[11] = Intrinsic hepatic clearance in monkey; type: ADME, Macaca mulatta; details: rhesus monkey, in vivo
In short: (§3)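 Scaled from microsomal intrinsic clearance: CLint,in vitro × microsomal protein per g liver × liver weight per kg body weight.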

[12] = Intrinsic clearance in monkey liver microsomes assessed as per mg of protein incubated for 10 mins followed by potassium phosphate buffer addition and measured after 5 to 60 mins by LC-MS/MS analysis; type: ADME, Macaca mulatta, Microsome; details: rhesus monkey, read-out: CLH; in short: as §2
[13] = Elimination half life in monkey liver microsomes incubated for 10 mins followed by potassium phosphate buffer addition and measured after 5 to 60 mins by LC-MS/MS analysis; type: ADME, Macaca mulatta, Microsome; details: rhesus monkey, read-out: beta t1/2; in short: as §2
[14] = Intrinsic hepatic clearance in rat; type: ADME; details: in vivo; in short: as §3
[15] = Intrinsic clearance in human liver microsomes assessed per mg of protein incubated for 10 mins followed by potassium phosphate buffer addition and measured after 5 to 60 mins by LC-MS/MS analysis; type: ADME, Microsome; details: read-out: CLH; in short: as §2
[16] = Intrinsic hepatic clearance in dog; type: ADME, Canis lupus familiaris; details: in vivo; in short: as §3
[17] = Intrinsic clearance in rat liver microsomes assessed as per mg of protein incubated for 10 mins followed by potassium phosphate buffer addition and measured after 5 to 60 mins by LC-MS/MS analysis; type: ADME, Microsome; details: read-out: CLH; in short: as §2
[18] = Elimination half life in dog liver microsomes incubated for 10 mins followed by potassium phosphate buffer addition and measured after 5 to 60 mins by LC-MS/MS analysis; type: ADME, Canis lupus familiaris, Microsome; details: read-out: beta t1/2; in short: as §2
[19] = Intrinsic hepatic clearance in human; type: ADME; in short: as §3
[20] = target: T1, Mitogen-activated protein kinase kinase kinase 14; test: Inhibition of recombinant N-terminal GST-fused human NIK (319 to 947 residues) expressed in baculovirus expression system assessed as residual activity at 1 uM incubated for 120 mins in presence of ATP by ADP-glo based luminescence assay relative to control
Target sequence in this assay (Q99558 whole entry, looked up, the tested form may be a part): as the sequence (Q99558 whole entry, the tested form may be a part) above

SMILES | IC50 [1] [nM] | inhibition at 2 µM [2] [%] | inhibition at 0.4 µM [3] [%] | inhibition at 1 µM [4] [%] | also measured
CC(O)(C#Cc1ccc(OC2CCOCC2)c(Nc2ncnc3[nH]ccc23)c1)c1nccs1 (configuration not stated) | 112 | 42.9 | 19.9 | 68.3 | –
OC1(C#Cc2ccc(N3CCOCC3)c(Nc3ncnc4[nH]ccc34)c2)CCCCC1 | 1270 | – | – | – | –
CN(C)c1ccc(C#CC(C)(O)c2nccs2)cc1Nc1ncnc2[nH]ccc12 (configuration not stated) | 22.5 | – | – | – | –
CCS(=O)(=O)N1CCN(c2ccc(C#CC(C)(O)c3nccs3)cc2Nc2ncnc3[nH]ccc23)CC1 (configuration not stated) | 8.22 | 32.5 | 14 | 34.5 | –
CN(C)CCN(C)c1ccc(C#CC(C)(O)c2nccs2)cc1Nc1ncnc2[nH]ccc12 (configuration not stated) | 484 | – | – | – | –
CN1CCC(Oc2ccc(C#CC(C)(O)c3nccs3)cc2Nc2ncnc3[nH]ccc23)CC1 (configuration not stated) | 705 | – | – | – | –
CC(O)(C#Cc1ccc2c(c1)N(c1nc(N)ncc1Cl)CC2)c1nccs1 (configuration not stated) | 4.7 | 59.6 | 19 | 43.9 | microsomal CLint [6]: 192 µL/min/mg; half-life [7]: 33.9 min; Ki [8]: 0.4 nM; inhibition [9]: Dose-dependent effect; half-life [10]: 9.82 min; CLH [11]: 300 mL/min/kg; microsomal CLint [12]: 208 µL/min/mg; half-life [13]: 6.66 min; CLH [14]: 254 mL/min/kg; microsomal CLint [15]: 40.8 µL/min/mg; CLH [16]: 276 mL/min/kg; microsomal CLint [17]: 141 µL/min/mg; half-life [18]: 7.22 min; CLH [19]: 38.6 mL/min/kg
O=C(Nc1ccc(N2CCOCC2)c(Nc2ncnc3[nH]ccc23)c1)C1CCCC1 | – | – | – | – | Activity [20]: 77.3%
CC(O)(C(=O)Nc1ccc(N2CCOCC2)c(Nc2ncnc3[nH]ccc23)c1)c1nccs1 (configuration not stated) | 1400 | – | – | – | –
CC(O)(C#Cc1ccc(N2CC3CC2CN3)c(Nc2ncnc3[nH]ccc23)c1)c1nccs1 (configuration not stated) | 200 | – | – | – | –
CC(O)(C#Cc1ccc(N2CCOCC2)c(Nc2ncnc3[nH]ccc23)c1)C1CCCC1 (configuration not stated) | 2240 | – | – | – | –
CC(O)(C#Cc1cccc(Nc2ncnc3[nH]ccc23)c1)c1nccs1 (configuration not stated) | 1640 | – | – | – | –
OC1(C#Cc2ccc(N3CCOCC3)c(Nc3ncnc4[nH]ccc34)c2)CCCC1 | 645 | – | – | – | –
COCCN(C)c1ccc(C#CC(C)(O)c2nccs2)cc1Nc1ncnc2[nH]ccc12 (configuration not stated) | 72.4 | 27.9 | 13.3 | 48 | –
O=C(Nc1ccc(N2CCOCC2)c(Nc2ncnc3[nH]ccc23)c1)NC1CCCC1 | – | – | – | – | Activity [20]: 76.4%

More lines, main results first:

IC50 [1] [nM] | SMILES | inhibition at 2 µM [2] [%] | inhibition at 0.4 µM [3] [%] | inhibition at 1 µM [4] [%] | also measured
17.8 | CC(=O)N1CCN(c2ccc(C#CC(C)(O)c3nccs3)cc2Nc2ncnc3[nH]ccc23)CC1 (configuration not stated) | 31.5 | 16.2 | 29.3 | –
> 10000 | CC(O)(C#Cc1ccc(N2CCOCC2)c(Nc2c(Cl)cnc3[nH]ccc23)c1)c1nccs1 (configuration not stated) | – | – | – | –
47.9 | CC(O)(C#Cc1ccc(N2CCNCC2)c(Nc2ncnc3[nH]ccc23)c1)c1nccs1 (configuration not stated) | 39.9 | 20.3 | 68 | –
6.59 | CC(O)(C#Cc1ccc(N2CCOCC2)c(Nc2ccnc3[nH]ccc23)c1)c1nccs1 (configuration not stated) | 50.2 | 19 | 60.4 | –
136 | C[C@](O)(C#Cc1ccc(N2CCOCC2)c(Nc2ncnc3[nH]ccc23)c1)c1nccs1 | 60.1 | 39.5 | 74.3 | Activity [5]: Non-Toxic
34.5 | CCN1CCN(c2ccc(C#CC(C)(O)c3nccs3)cc2Nc2ncnc3[nH]ccc23)CC1 (configuration not stated) | 33.7 | 24.1 | 67.4 | –
16.2 | CC(O)(C#Cc1ccc(N2CCN(S(=O)(=O)C3CC3)CC2)c(Nc2ncnc3[nH]ccc23)c1)c1nccs1 (configuration not stated) | 32.3 | 16.9 | 37.2 | –
2710 | CC(C)(O)C#Cc1ccc(N2CCOCC2)c(Nc2ncnc3[nH]ccc23)c1 | – | – | – | –
107 | CC(O)(C#Cc1ccc(N2CCCC2)c(Nc2ncnc3[nH]ccc23)c1)c1nccs1 (configuration not stated) | – | – | – | –
69.2 | C[C@H]1CN(c2ccc(C#CC(C)(O)c3nccs3)cc2Nc2ncnc3[nH]ccc23)CCN1 (some centres not stated) | 49.5 | 38 | 62.9 | –
12 | C[C@@](O)(C#Cc1ccc(N2CCOCC2)c(Nc2ncnc3[nH]ccc23)c1)c1nccs1 | 61.2 | 37.6 | 100 | Activity [5]: Toxic
1380 | CC(O)(C#Cc1ccc(N2CCOCC2)c(Nc2c(F)cnc3[nH]ccc23)c1)c1nccs1 (configuration not stated) | – | – | – | –
179 | CC(O)(C#Cc1ccc(N2CCOCC2)c(Nc2ncnc3sccc23)c1)c1nccs1 (configuration not stated) | – | – | – | –
11.4 | CC(O)(C#Cc1ccc(N2CCOCC2)c(Nc2ccnc(N)n2)c1)c1nccs1 (configuration not stated) | 31.4 | 27.4 | 58.5 | –
78.3 | CN1CCN(c2ccc(C#CC(C)(O)c3nccs3)cc2Nc2ncnc3[nH]ccc23)CC1 (configuration not stated) | 43.7 | 33 | 78.5 | –
209 | C[C@@H]1CN(c2ccc(C#CC(C)(O)c3nccs3)cc2Nc2ncnc3[nH]ccc23)CCN1 (some centres not stated) | – | – | – | –
50.4 | CC(O)(C#Cc1ccc(N2CCOCC2)c(Nc2ncnc3[nH]ccc23)c1)c1cccs1 (configuration not stated) | – | – | – | –
60.1 | CN1CCCN(c2ccc(C#CC(C)(O)c3nccs3)cc2Nc2ncnc3[nH]ccc23)CC1 (configuration not stated) | 47.7 | 35.5 | 67.3 | –
8.63 | CC(O)(C#Cc1ccc(N2CCOCC2)c(Nc2ncnc3[nH]ncc23)c1)c1nccs1 (configuration not stated) | 24.7 | 14.8 | 35.9 | –
15.3 | CC(O)(C#Cc1ccc(N2CCC(N3CCOCC3)CC2)c(Nc2ncnc3[nH]ccc23)c1)c1nccs1 (configuration not stated) | 34.5 | 32.2 | 57.7 | –
